Measurements: paper PMC12248229 (PeerJ, 2025)
Like-named read-outs stand apart in the source and are kept apart here.

Legend:
in vivo = format: in vivo, Sprague-Dawley (SD) rats; settings: for AUC(0-t): AUC0–t; for AUC(0-inf): AUC0–∞; for MRT last: MRT0–t; for MRT inf: MRT0–∞; for half-life: t1/2, rats
Ugt1a7 = experiment: qRT-PCR mRNA expression in rat liver and intestine after 7 days of dosing; format: in vivo; settings: either the liver or the intestine of rats, after multiple doses
In short: (§1)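 Rats (n = 6/group) gavaged daily for 7 days with test compound: 2.5 or 1 mg/kg in 0.5% CMC-Na, or 100 mg/kg in 0.5% CMC-Na with 5% DMSO. Liver and intestine harvested under chloral hydrate and stored at −80 °C. TRNzol RNA extraction; 1 μg RNA reverse-transcribed. qPCR: 95 °C 15 min, then 40 cycles of 95 °C 10 s/60 °C 32 s. […] reference; 2^−ΔΔCT.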

P-gp = experiment: as above; format: in vivo; settings: after multiple doses
In short: as §1

Oatp1b2 = experiment: qRT-PCR mRNA expression in rat liver after 7 days of dosing; format: in vivo; settings: after multiple doses
In short: as §1

[1] = Stability of analytes in rat plasma; format: physicochemical; settings: n = 6
[2] = ref Chen et al., 2021, Zhang et al.; cited from earlier work
[3] = format: in vivo, Sprague-Dawley (SD) rats; settings: for AUC(0-t): AUC0–t; for AUC(0-t) / Cmax / MRT last / MRT inf / Tmax / half-life / CLz / Vz: n = 6; for MRT last: MRT0–t; for MRT inf: MRT0–∞; for half-life: t1/2, rats
Ugt2b7 = experiment: qRT-PCR mRNA expression in rat liver and intestine after 7 days of dosing; format: in vivo; settings: after administration for seven consecutive days
In short: as §1

[4] = system: patients with advanced HCC; settings: ref Llovet et al., 2008, cited from earlier work
[5] = ref Lathia et al., 2006; cited from earlier work
[6] = Sprague-Dawley, rat, in vivo, po, 1 mg/kg, rats, henagliflozin 1 mg/kg after sorafenib 100 mg/kg for 7 consecutive days, n = 6
[7] = Sprague-Dawley, rat, in vivo, po, 1 mg/kg, rats, henagliflozin 1 mg/kg oral, alone, n = 6
[8] = rats, henagliflozin 1 mg/kg after sorafenib 100 mg/kg for 7 consecutive days, n = 6
[9] = rats, henagliflozin and sorafenib, versus control group
[10] = Autosampler (15 °C) for 6 h, nominal 10 ng/mL
[11] = Autosampler (15 °C) for 6 h, nominal 800 ng/mL
[12] = Autosampler (15 °C) for 6 h, nominal 1,500 ng/mL
[13] = Room temperature for 4 h, nominal 10 ng/mL
[14] = Room temperature for 4 h, nominal 800 ng/mL
[15] = Room temperature for 4 h, nominal 1,500 ng/mL
[16] = Three freeze–thaw cycles (−80 °C to 25 °C), nominal 10 ng/mL
[17] = Three freeze–thaw cycles (−80 °C to 25 °C), nominal 800 ng/mL
[18] = Three freeze–thaw cycles (−80 °C to 25 °C), nominal 1,500 ng/mL
[19] = −80 °C for 30 days, nominal 10 ng/mL
[20] = −80 °C for 30 days, nominal 800 ng/mL
[21] = −80 °C for 30 days, nominal 1,500 ng/mL
[22] = Sprague-Dawley, rat, plasma, po, 100 mg/kg, rats, sorafenib 100 mg/kg after empagliflozin […] for 7 consecutive days
[23] = Sprague-Dawley, rat, plasma, po, 100 mg/kg, rats, sorafenib 100 mg/kg after henagliflozin 1 mg/kg for 7 consecutive days
[24] = Sprague-Dawley, rat, plasma, po, 100 mg/kg, rats, sorafenib 100 mg/kg by gavage, alone
[25] = rats, after empagliflozin, versus sorafenib alone group
[26] = rats, coadministered with henagliflozin, versus sorafenib alone
[27] = rats, sorafenib 100 mg/kg after empagliflozin […] for 7 consecutive days
[28] = rats, sorafenib 100 mg/kg after henagliflozin 1 mg/kg for 7 consecutive days
[29] = rats, sorafenib 100 mg/kg by gavage, alone

Question: Which AUC(0-t) (in vivo; [6]) does the source give for `CCOc1ccc(Cc2cc([C@@]34OC[C@@](CO)(O3)[C@@H](O)[C@H](O)[C@H]4O)ccc2Cl)cc1F` [Henagliflozin] here?
Answer: 3.45 µg·h/mL

Question: And the AUC(0-t) (in vivo; [7])?
Answer: 1.92 µg·h/mL

Question: What about the AUC(0-inf) (in vivo; [6]) of the same compound?
Answer: 3.46 µg·h/mL

Question: And the AUC(0-inf) (in vivo; [7])?
Answer: 1.95 µg·h/mL

Question: And the Cmax (in vivo; Sprague-Dawley, rat, in vivo, po, 1 mg/kg, Cmax, rats, henagliflozin 1 mg/kg oral, alone, n = 6)?
Answer: 0.197 ± 0.0369 µg/mL

Question: What about the MRT last (in vivo; [6]) of the same compound?
Answer: 9.36 ± 3.63 h

Question: What about the MRT last (in vivo; [7]) of the same compound?
Answer: 7.84 ± 1.68 h

Question: What about the MRT inf (in vivo; [6]) of the same compound?
Answer: 9.49 ± 3.57 h

Question: What about the MRT inf (in vivo; [7]) of the same compound?
Answer: 8.49 ± 2.86 h

Question: What about the Tmax (in vivo; [6]) of the same compound?
Answer: 1.33 ± 1.36 h

Question: What about the Tmax (in vivo; [7]) of the same compound?
Answer: 3.25 ± 1.67 h

Question: What about the half-life (in vivo; Sprague-Dawley, rat, in vivo, po, 1 mg/kg, henagliflozin 1 mg/kg after sorafenib 100 mg/kg for 7 consecutive days, n = 6) of the same compound?
Answer: 5.1 ± 1.31 h

Question: And the half-life (in vivo; Sprague-Dawley, rat, in vivo, po, 1 mg/kg, henagliflozin 1 mg/kg oral, alone, n = 6)?
Answer: 5.11 ± 3.62 h

Question: And the CLz (in vivo; [8])?
Answer: 0.30 ± 0.05 L/h/kg

Question: And the Vz (in vivo; [8])?
Answer: 2.25 ± 0.77 L/kg

Question: And the CLz (in vivo; rats, henagliflozin 1 mg/kg oral, alone, n = 6)?
Answer: 0.53 ± 0.1 L/h/kg

Question: And the “differences in Tmax, t1/2, Vz/F, MRT0–t and MRT0–∞ of henagliflozin” value (in vivo; rats, henagliflozin and sorafenib versus control)?
Answer: no significant differences

Question: What about the “increase of AUC0–t of henagliflozin” value (in vivo; [9]) of the same compound?
Answer: 79.1%

Question: And the “increase of AUC0–∞ of henagliflozin” value (in vivo; [9])?
Answer: 77.7%

Question: What about the “change in the expression of Ugt1a7” value (Ugt1a7) of the same compound?
Answer: no significant change

Question: What about the “decrease of mRNA expression of P-gp” value (P-gp; rat intestine) of the same compound?
Answer: 43.2%

Question: And the “decrease of mRNA expression of P-gp” value (P-gp; rat liver)?
Answer: 27.1%

Question: What about the “decrease of mRNA expression of Oatp1b2” value (Oatp1b2) of the same compound?
Answer: 38.4%

Question: What about the “Stability: Accuracy (RE%)” value [1, 10] of the same compound?
Answer: −4.33%

Question: What about the “Stability: Mean ± SD measured concentration” value (“Stability: Mean ± SD” below) [1, 10] of the same compound?
Answer: 9.57 ± 0.87 ng/mL

Question: And the “Stability: Accuracy (RE%)” value [1, 11]?
Answer: −1.90%

Question: And the “Stability: Mean ± SD” value [1, 11]?
Answer: 784.83 ± 31.98 ng/mL

Question: And the “Stability: Accuracy (RE%)” value [1, 12]?
Answer: −4.22%

Question: What about the “Stability: Mean ± SD” value [1, 12] of the same compound?
Answer: 1,436.67 ± 29.44 ng/ml

Question: What about the “Stability: Accuracy (RE%)” value [1, 13] of the same compound?
Answer: −0.28%

Question: And the “Stability: Mean ± SD” value [1, 13]?
Answer: 9.97 ± 0.73 ng/mL

Question: And the “Stability: Accuracy (RE%)” value [1, 14]?
Answer: −4.63%

Question: And the “Stability: Mean ± SD” value [1, 14]?
Answer: 763.00 ± 31.79 ng/mL

Question: And the “Stability: Accuracy (RE%)” value [1, 15]?
Answer: −2.00%

Question: And the “Stability: Mean ± SD” value [1, 15]?
Answer: 1,470.00 ± 59.67 ng/ml

Question: What about the “Stability: Accuracy (RE%)” value [1, 16] of the same compound?
Answer: −1.70%

Question: And the “Stability: Mean ± SD” value [1, 16]?
Answer: 9.83 ± 0.95 ng/mL

Question: And the “Stability: Accuracy (RE%)” value [1, 17]?
Answer: −3.65%

Question: What about the “Stability: Mean ± SD” value [1, 17] of the same compound?
Answer: 770.83 ± 18.66 ng/mL

Question: What about the “Stability: Accuracy (RE%)” value [1, 18] of the same compound?
Answer: 0.56%

Question: What about the “Stability: Mean ± SD” value [1, 18] of the same compound?
Answer: 1,508.33 ± 72.78 ng/ml

Question: And the “Stability: Accuracy (RE%)” value [1, 19]?
Answer: −1.12%

Question: And the “Stability: Mean ± SD” value [1, 19]?
Answer: 9.89 ± 0.95 ng/mL

Question: What about the “Stability: Accuracy (RE%)” value [1, 20] of the same compound?
Answer: −1.35%

Question: What about the “Stability: Mean ± SD” value [1, 20] of the same compound?
Answer: 789.17 ± 38.83 ng/mL

Question: And the “Stability: Accuracy (RE%)” value [1, 21]?
Answer: −2.11%

Question: What about the “Stability: Mean ± SD” value [1, 21] of the same compound?
Answer: 1,468.33± 53.45 ng/ml

Question: What about the “eliminated by the fecal route” value [2] of the same compound?
Answer: 50%

Question: And the “eliminated by the renal route” value [2]?
Answer: 30%

Question: What does the source list for `CNC(=O)c1cc(Oc2ccc(NC(=O)Nc3ccc(Cl)c(C(F)(F)F)c3)cc2)ccn1` [Sorafenib]?
Answer: AUC(0-inf) ([3]; Sprague-Dawley, rat, plasma, po, 100 mg/kg): 20.6 µg·h/mL; AUC(0-t) [3, 22]: 37 µg·h/mL; AUC(0-t) [3, 23]: 33.5 µg·h/mL; AUC(0-t) [3, 24]: 20 µg·h/mL; Cmax [3, 22]: 1.86 µg/mL; Cmax [3, 23]: 1.23 µg/mL; Cmax [3, 24]: 0.967 ± 0.176 µg/mL; MRT last [3, 22]: 28.7 ± 11.5 h; MRT last [3, 23]: 51 ± 11.1 h; MRT last [3, 24]: 37.2 ± 11.4 h; MRT inf [3, 23]: 66 ± 24.8 h; MRT inf [3, 24]: 40.5 ± 13.4 h; Tmax [3, 23]: 5.67 ± 2.58 h; Tmax [3, 24]: 4.33 ± 2.07 h; half-life ([3]; Sprague-Dawley, rat, plasma, po, 100 mg/kg, sorafenib 100 mg/kg after empagliflozin […] for 7 consecutive days): 47.6 ± 32.2 h; half-life ([3]; Sprague-Dawley, rat, plasma, po, 100 mg/kg, sorafenib 100 mg/kg after henagliflozin 1 mg/kg for 7 consecutive days): 28.6 ± 21.7 h; half-life ([3]; Sprague-Dawley, rat, plasma, po, 100 mg/kg, sorafenib 100 mg/kg by gavage, alone): 18.7 ± 4.85 h; decrease of CLz/F of sorafenib ([3]; rats, after empagliflozin, versus control group): 45%; increase of AUC0–t of sorafenib [3, 25]: 84%; increase of AUC0–∞ of sorafenib [3, 25]: 93%; increase of Cmax of sorafenib [3, 25]: 92%; increase of AUC0–t of sorafenib [3, 26]: 67%; increase of AUC0–∞ of sorafenib [3, 26]: 80%; CLz [3, 27]: 3.20 ± 2.01 L/h/kg; Vz [3, 27]: 201.55 ± 161.11 L/kg; CLz [3, 28]: 2.81 ± 0.65 L/h/kg; Vz [3, 28]: 110.19 ± 73.12 L/kg; CLz [3, 29]: 5.82 ± 2.59 L/h/kg; Vz [3, 29]: 93.83 ± 63.20 L/kg; downregulation of mRNA expression of Ugt2b7 (Ugt2b7; rat intestine): 68.3%; effect on the expression of Ugt2b7 (Ugt2b7; rat liver): did not significantly affect; HR (overall survival versus control group) ([4]; 95% confidence interval [0.55–0.87], P < 0.001): 0.69; median overall survival ([4]; patients in the sorafenib group, phase 3 versus placebo): 10.7 months; administered dose eliminated as oxidative metabolites [5]: less than 5%; administered dose removed from the body through glucuronidation [5]: 15%
